In general, Kd refers to the equilibrium constant for the complex coming apart. Read a high Kd as lower affinity. One may read the IC50 as the concentration needed to halve the response being measured.

From ChEMBL document CHEMBL1145589, “Discovery of benzamide tetrahydro-4H-carbazol-4-ones as novel small molecule inhibitors of Hsp90” (Bioorg Med Chem Lett, 2008) come the findings set out here.

Assay [1] is described as follows: Binding affinity to Hsp90 in pig spleen extract by Bradford protein assay. The assay is classed as tissue-based, Sus scrofa.
Assay [2] relates to SK-BR-3. Kind of assay: Inhibition of Her2 degradation in human SKBR3 cells by ELISA. The assay is classed as functional, cell-based. The essentials: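 Cellular ELISA in SKBR3 cells treated 24 h with compound, then methanol-fixed; Her2 detected with mouse anti-Her2 primary and peroxidase-conjugated anti-mouse secondary antibody; IC50 determined.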
In general terms: In an ELISA, binding on a coated surface is turned into a signal by an enzyme label.

Assay [3] concerns A-375. As to the kind of experiment: Inhibition of cell proliferation in human A375 cells. The assay is classed as functional, cell-based. In outline:
(§1)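 Cells seeded in 96-well plates; compound added 24 h later, then growth continued for a further 72 or 144 h depending on the line's growth rate before proliferation was measured.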

Another assay deals with HT-29. As to the kind of experiment: Inhibition of cell proliferation in human HT29 cells. The assay is classed as functional, cell-based. In outline: as §1
A further assay deals with LNCaP. Kind of assay: Inhibition of cell proliferation in human LNCAP cells. The assay is classed as functional, cell-based. The essentials: as §1
The test system of a further assay is MCF7. As to the kind of experiment: Inhibition of cell proliferation in human MCF7 cells. The assay is classed as functional, cell-based. The essentials:
as §1

The test system of another assay is MDA-MB-231. Kind of assay: Inhibition of cell proliferation in human MDA-MB-231 cells. The assay is classed as functional, cell-based. The essentials:
as §1

In a further assay the test system is NCI-H460. As to the kind of experiment: Inhibition of cell proliferation in human NCI-H460 cells. The assay is classed as functional, cell-based. The essentials:
as §1

A further assay concerns PC-3. As to the kind of experiment: Inhibition of cell proliferation in human PC3 cells. The assay is classed as functional, cell-based. The essentials:
as §1

The test system of a further assay is SK-MEL-5. Kind of assay: Inhibition of cell proliferation in human SKMEL5 cells. The assay is classed as functional, cell-based. In outline: as §1
The test system of a further assay is SW-620. Kind of assay: Inhibition of cell proliferation in human SW620 cells. The assay is classed as functional, cell-based. In outline: as §1
In assay [4] the test system is A-375. Kind of assay: Induction of Hsp70 in human A375 cells. The assay is classed as functional, cell-based. The essentials: (§2)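 High content imaging: A375 cells treated 24 h with compound, fixed in 4% PBS-buffered formalin, probed with anti-Hsp70 or anti-phospho-S6 primary antibodies, then TRITC- or FITC-conjugated secondaries, and imaged.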
The nature of assay [5]: Inhibition of pErk in AU565 cells. The assay is classed as cell-based.
Assay [6] in a line: Inhibition of pS6 in A375 cells. The assay is classed as cell-based. The following applies: A-375. The essentials: as §2
For assay [7], the system named is SK-BR-3. Kind of assay: Inhibition of Her2 degradation in human SKBR3 cells.

In the case of `NC(=O)c1ccc(-n2c3c(c4cc(F)ccc42)C(=O)CCC3)cc1NN1CCOCC1`, in [1], binding was put at a Kd of 270 nM. This compound also gave an IC50 with SK-BR-3 [2] of 1600 nM.
Take `NC(=O)c1ccc(-n2c3c(c4ccccc42)C(=O)CCC3)cc1NCc1ccncc1`: the Kd in assay [1] is 820 nM. In addition, half-maximal inhibition in the assay with SK-BR-3 [2] (IC50) was put at 5000 nM.
For the compound `COc1cc(-n2c3c(c4ccccc42)C(=O)CCC3)ccc1C(N)=O`, the Kd in assay [1] was more than 10000 nM. The same compound gave an IC50 in the assay with SK-BR-3 [2] of more than 50000 nM.
`COc1ccc(CNc2cc(-n3c4c(c5ccccc53)C(=O)CCC4)ccc2C(N)=O)cc1` gave a Kd in assay [1] of more than 10000 nM. In the assay on SK-BR-3 [2], this compound came in with an IC50 of more than 10000 nM.
The compound `CC1(C)CC(=O)c2c(n(-c3ccc(C(N)=O)c(NC4CC4)c3)c3ccccc23)C1` came in with a Kd in assay [1] of 350 nM. In the assay on SK-BR-3 [2], this compound came in with an IC50 of 610 nM.
For the compound `NC(=O)c1ccc(-n2c3c(c4cc(F)ccc42)C(=O)CCC3)cc1NC1CC1`, the Kd in assay [1] came to 250 nM. Besides, the midpoint of inhibition in the assay on SK-BR-3 [2], the IC50, lay at 1300 nM.
`CC1CC(=O)c2c(n(-c3ccc(C(N)=O)c(NCC4CC4)c3)c3ccccc23)C1` (centres undefined) had a Kd in assay [1] of 2900 nM. Further, the IC50 with SK-BR-3 [2] amounted to 6900 nM.
Consider `NC(=O)c1ccc(-n2c3c(c4ccccc42)C(=O)CCC3)cc1NC1CCOCC1`, for which, in [1], the Kd worked out at 410 nM. For the same compound, the IC50 with SK-BR-3 [2] came out at 560 nM; in the assay with A-375 [3], 400 nM; with HT-29, 370 nM; in the assay with LNCaP, 700 nM; in the assay on MCF7, 290 nM; with MDA-MB-231 it was 960 nM. Moreover, the IC50 is 900 nM with NCI-H460; 820 nM in the assay with PC-3; 340 nM with SK-MEL-5; 260 nM with SW-620; 230 nM in the assay with A-375 [4]; 590 nM in [5]. Besides, the IC50 in assay [6] was 70 nM; with SK-BR-3 [7], 560 nM.
For `COCCNc1cc(-n2c3c(c4ccccc42)C(=O)CCC3)ccc1C(N)=O`, in the assay on SK-BR-3 [2], the IC50 stood at 8900 nM.
In [1], `CC1CC(=O)c2c(n(-c3ccc(C(N)=O)c(Br)c3)c3ccccc23)C1` (centres undefined) registered a Kd of more than 10000 nM.
`CC1CC(=O)c2c(n(-c3ccc(C(N)=O)c(NC4CC4)c3)c3ccccc23)C1` (centres undefined) returned an IC50 in the assay on SK-BR-3 [2] of 7000 nM.
With `COCCNc1cc(-n2c3c(c4cc(F)ccc42)C(=O)CCC3)ccc1C(N)=O`, the Kd in assay [1] amounted to 780 nM. This compound also came in with an IC50 in the assay with SK-BR-3 [2] of 4100 nM.
Take `NC(=O)c1ccc(-n2c3c(c4ccccc42)C(=O)CCC3)cc1NCC1CC1`: the Kd in assay [1] stood at 270 nM. Also, in the assay on SK-BR-3 [2], the IC50 was 1300 nM.
The corresponding values for `NC(=O)c1ccc(-n2c3c(c4ccccc42)C(=O)CCC3)cc1NCCN1CCCC1` are 1900 nM and 31000 nM.
The corresponding values for `NC(=O)c1ccc(-n2c3c(c4ccccc42)C(=O)CCC3)cc1Nc1ccccc1` are 1000 nM and 2100 nM.
As to `N#Cc1cc(-n2c3c(c4ccccc42)C(=O)CCC3)ccc1C(N)=O`, in assay [1], the Kd was more than 10000 nM. Also, the IC50 in the assay with SK-BR-3 [2] is more than 50000 nM.
In the case of `NC(=O)c1ccc(-n2c3c(c4ccccc42)C(=O)CCC3)cc1Br`, the Kd in assay [1] was more than 10000 nM. Further, the IC50 in the assay with SK-BR-3 [2] is more than 10000 nM.
Take `NC(=O)c1ccc(-n2c3c(c4ccccc42)C(=O)CCC3)cc1N`: binding in assay [1] was characterised by a dissociation constant (Kd) of 2900 nM. Also, the IC50 in the assay on SK-BR-3 [2] was more than 10000 nM.
As to `C=CCNc1cc(-n2c3c(c4cc(F)ccc42)C(=O)CCC3)ccc1C(N)=O`, the Kd in assay [1] amounted to 250 nM. Also, in the assay on SK-BR-3 [2], the IC50 stood at 5400 nM.
Turning to `CC1(C)CC(=O)c2c(n(-c3ccc(C(N)=O)cc3)c3ccccc23)C1`, in [1], the Kd is 750 nM. Further, the IC50 in the assay on SK-BR-3 [2] was more than 50000 nM.
The corresponding values for `NC(=O)c1ccc(-n2c3c(c4ccccc42)C(=O)CCC3)cc1NC1CCC(O)CC1` (centres undefined) are 900 nM and 1200 nM.
The corresponding values for `NC(=O)c1ccc(-n2c3c(c4ccccc42)C(=O)CCC3)cc1NC1CC1` are 350 nM and 5400 nM.
With `CN(C)CCNc1cc(-n2c3c(c4cc(F)ccc42)C(=O)CCC3)ccc1C(N)=O`, in assay [1], binding was characterised by a dissociation constant (Kd) of 1200 nM. In addition, in the assay with SK-BR-3 [2], the IC50 turned out to be 34000 nM.
The corresponding values for `NC(=O)c1ccc(-n2c3c(c4ccccc42)C(=O)CCC3)cc1NC1CCC1` are 310 nM and 6800 nM.
`CCCNc1cc(-n2c3c(c4ccccc42)C(=O)CCC3)ccc1C(N)=O` showed a Kd in assay [1] of 350 nM. For the same compound, half-maximal inhibition in the assay on SK-BR-3 [2] (IC50) required 5300 nM.
Consider `CC1(C)CC(=O)c2c(n(-c3ccc(C(N)=O)c(Nc4ccccc4)c3)c3ccccc23)C1`, for which the Kd in [1] is more than 10000 nM.
For `NC(=O)c1ccc(-n2c3c(c4ccccc42)C(=O)CCC3)cc1NCc1ccccc1`, in assay [1], the Kd was more than 10000 nM. Also, the IC50 in the assay with SK-BR-3 [2] is more than 10000 nM.
`NC(=O)c1ccc(-n2c3c(c4cc(F)ccc42)C(=O)CCC3)cc1NCc1cccnc1`: the Kd in assay [1] worked out at 1100 nM. Besides, the IC50 in the assay with SK-BR-3 [2] stood at 6500 nM.
The corresponding values for `NC(=O)c1ccc(-n2c3c(c4ccccc42)C(=O)CCC3)cc1` are 1800 nM and more than 50000 nM.
The corresponding values for `NC(=O)c1ccc(-n2c3c(c4cc(F)ccc42)C(=O)CCC3)cc1NCCCN1CCOCC1` are 1100 nM and 2800 nM.
